Series [1] addresses T1, GSK3β (Homo sapiens, UniProt P49841). The series is classed as biochemical.
For the next series, the target named is CDK5/p25 (Homo sapiens, UniProt Q00535). Kind of series: ADP-Glo kinase luminescent assay, CDK5/p25 inhibition. The series is classed as biochemical. On the technique in general: ADP-Glo first removes unused ATP, then detects ADP through luciferase.
The target in the next series is PKC (Homo sapiens, UniProt P17252). Nature of the series: Kinase selectivity panel. The settings on record: read-out: Inhibition against PKC. The series is classed as biochemical.
The target of another series is AKT1 (Homo sapiens, UniProt P31749). Kind of series: Kinase selectivity panel. It counts as biochemical. The following applies: read-out: Inhibition against AKT1.
Series [2] deals with SH-SY5Y cells. Nature of the series: Cell viability / cytotoxicity assessment in SH-SY5Y cells. The series is classed as cell-based, human.
The next series concerns the target CK2 (Homo sapiens, UniProt P68400). Nature of the series: Kinase selectivity panel. The series is classed as biochemical. The settings on record: read-out: Inhibition against CK2.
A further series has as its system other 18 kinases. Nature of the series: Kinase selectivity panel. The following applies: 224 μM; p > 0.05. The series is classed as biochemical.
In series [3] the test system is SH-SY5Y cells. Kind of series: Neuroprotection against Aβ42-induced cytotoxicity, cell viability assay. The series is classed as cell-based, human. The settings on record: 1 112 μM; combinations with LiCl 10 mM or TDZD-8 10 μM; 10 μM Aβ42, 72 h.
Series [4] concerns the target T1, GSK3β. Kind of series: GSK3β enzyme kinetics. The following applies: noncompetitive inhibition with respect to ATP, GS2 constant at 17 μM, varying ATP. The series is classed as biochemical. Put shortly:
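Substrate GS2 held at 17 μM while ATP and test compound concentrations were varied. Vehicle was 5% DMSO. Quadruplicates from each of two independent experiments; means ± SEM.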

Series [5] deals with SH-SY5Y cells. Nature of the series: Morphological changes of SH-SY5Y cells. The series is classed as cell-based, human. An outline of the steps: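 SH-SY5Y cultures (37 °C, humidified, 5% CO2) were examined by microscopy after 72 h. Conditions were 0.2% DMSO vehicle control, 10 μM Aβ42 alone, or test compound pretreatment followed by 10 μM Aβ42. Read-out was differentiation state and neurite extension or retraction.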

For series [6], the target named is T1, GSK3β. Kind of series: Promiscuous aggregation assay: GSK3β inhibition with Triton X-100. The series is classed as biochemical.
Series [7] concerns SH-SY5Y cells. Kind of series: Aβ42-induced tau phosphorylation in SH-SY5Y cells. It counts as cell-based, human. An outline of the steps: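 SH-SY5Y cells were seeded at 3 × 10^5 cells/mL in DMEM/F12 with 1% FBS. […] Lysates in pyrophosphate buffer pH 7.4, 10 μg/lane, 10% SDS-PAGE, PVDF; primary antibodies 2 h at room temperature; β-actin loading control.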

Like-named read-outs stand apart in the source and are kept apart here.

Data on 4 compounds can be found in paper PMC7355085 (ACS chemical neuroscience, 2016).

The inhibition is the share of the control response that was lost under treatment. As a reminder, the Ki is a dissociation constant, usually derived from enzyme kinetics or from competition with a known ligand. Low values mean higher affinity, high ones lower affinity.

T1 sequence (P49841 whole entry): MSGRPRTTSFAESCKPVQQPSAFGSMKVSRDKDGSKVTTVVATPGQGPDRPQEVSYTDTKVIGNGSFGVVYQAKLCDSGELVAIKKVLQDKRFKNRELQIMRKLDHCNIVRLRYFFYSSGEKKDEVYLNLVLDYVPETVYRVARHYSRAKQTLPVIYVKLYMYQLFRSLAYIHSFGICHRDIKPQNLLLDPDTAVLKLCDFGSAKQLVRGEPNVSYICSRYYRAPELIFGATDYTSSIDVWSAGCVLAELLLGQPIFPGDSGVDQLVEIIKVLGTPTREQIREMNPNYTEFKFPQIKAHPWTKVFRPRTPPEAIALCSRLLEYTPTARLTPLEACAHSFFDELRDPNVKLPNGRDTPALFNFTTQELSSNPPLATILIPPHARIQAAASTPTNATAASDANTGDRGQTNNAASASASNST
Sequence of CDK5/p25 (Q00535 whole entry): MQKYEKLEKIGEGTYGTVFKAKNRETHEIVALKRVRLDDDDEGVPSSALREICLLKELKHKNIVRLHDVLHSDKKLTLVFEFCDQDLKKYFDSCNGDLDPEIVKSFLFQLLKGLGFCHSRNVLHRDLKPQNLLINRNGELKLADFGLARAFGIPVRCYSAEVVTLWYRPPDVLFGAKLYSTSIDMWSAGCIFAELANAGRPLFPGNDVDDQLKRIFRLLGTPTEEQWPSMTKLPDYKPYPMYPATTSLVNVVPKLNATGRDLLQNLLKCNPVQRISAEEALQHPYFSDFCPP
Sequence of CDK5/p25 (Q15078 99-307 partner limits assumed): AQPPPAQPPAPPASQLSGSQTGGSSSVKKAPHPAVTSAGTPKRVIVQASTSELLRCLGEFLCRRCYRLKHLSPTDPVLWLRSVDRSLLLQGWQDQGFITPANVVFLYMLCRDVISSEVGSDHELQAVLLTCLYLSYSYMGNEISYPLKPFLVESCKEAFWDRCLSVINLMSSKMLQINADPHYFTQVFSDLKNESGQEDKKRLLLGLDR
Sequence of CK2 (P68400 whole entry): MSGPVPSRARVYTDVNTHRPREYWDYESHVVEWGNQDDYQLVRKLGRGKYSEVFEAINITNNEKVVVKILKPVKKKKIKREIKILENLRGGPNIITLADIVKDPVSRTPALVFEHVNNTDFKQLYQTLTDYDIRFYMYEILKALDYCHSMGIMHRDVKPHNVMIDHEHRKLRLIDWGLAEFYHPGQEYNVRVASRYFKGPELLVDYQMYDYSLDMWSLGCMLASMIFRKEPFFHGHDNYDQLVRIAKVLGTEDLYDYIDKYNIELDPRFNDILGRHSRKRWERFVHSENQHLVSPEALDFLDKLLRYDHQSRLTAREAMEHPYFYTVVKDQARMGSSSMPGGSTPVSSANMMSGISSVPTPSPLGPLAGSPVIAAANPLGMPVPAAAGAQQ
Sequence of AKT1 (P31749 whole entry): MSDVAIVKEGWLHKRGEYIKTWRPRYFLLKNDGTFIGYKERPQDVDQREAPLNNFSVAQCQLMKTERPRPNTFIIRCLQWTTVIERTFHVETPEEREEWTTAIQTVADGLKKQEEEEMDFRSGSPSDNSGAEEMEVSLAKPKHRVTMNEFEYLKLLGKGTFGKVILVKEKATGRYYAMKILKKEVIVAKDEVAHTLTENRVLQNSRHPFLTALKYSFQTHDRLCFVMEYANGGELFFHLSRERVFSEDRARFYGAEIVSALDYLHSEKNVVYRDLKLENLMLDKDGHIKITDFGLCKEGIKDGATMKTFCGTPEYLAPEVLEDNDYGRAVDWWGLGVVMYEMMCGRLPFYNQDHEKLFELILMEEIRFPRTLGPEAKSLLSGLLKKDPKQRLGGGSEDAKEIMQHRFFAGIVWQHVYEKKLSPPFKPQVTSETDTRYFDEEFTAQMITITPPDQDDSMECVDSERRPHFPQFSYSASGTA

Consider 3’-methoxymaysin [Compound 2], for which the IC50 on GSK3β [1] (read-out: IC50, GSK3β inhibition, 25 μM ATP, 1 h, room temperature) was 288 µM; at CDK5/p25 (read-out: IC50, CDK5/p25), > 15000 µM.
`O=c1cc(-c2ccc(O)c(O)c2)oc2cc(O)c([C@@H]3O[C@H](CO)[C@@H](O)[C@H](O)[C@H]3O)c(O)c12` [Compound 1, isoorientin]: the inhibition at 224 µM at PKC, at AKT1 and on CK2 was ~30% throughout. For the same compound, the “Dose up to which no cytotoxicity to SH-SY5Y cells was noted” value with SH-SY5Y cells [2] (72 h) was > 896 µM. In the series with SH-SY5Y cells [2] (72 h, without Aβ42), the “Effect on cell proliferation” value was “slightly stimulated cell proliferation”. The “Inhibition of other 18 kinases of the panel” value in the series on other 18 kinases is “did not significantly inhibit”. The “Neuroprotection against cell viability loss, single concentration” value in the series with SH-SY5Y cells [3] is “neuroprotection against cell viability loss”. For the same compound, the “Decrease of GSK3β kinase activity” value at GSK3β [1] (224 μM, compared to control (100% kinase activity), p < 0.0001) amounted to 52.4%. This compound also returned a Ki on GSK3β [4] of 210 ± 22 µM. For the same compound, the Cell morphology result with SH-SY5Y cells [5] (pretreatment of 28 μM 1 followed by 10 μM Aβ42, 72 h) was “Partial differentiated cells with extended neurites”; with SH-SY5Y cells [5] (pretreatment of 448 μM 1 followed by 10 μM Aβ42, 72 h) it was “Protected differentiated cells with extended axons and dendrites”. For the same compound, the IC50 against GSK3β [6] was 192 µM; on CDK5/p25, > 15000 µM. In the series on SH-SY5Y cells [7] (co-incubation of 1 with 10 μM Aβ42, 72 h, compared to untreated cells, p > 0.05), the “Levels of GSK3β pS9 and total GSK3β” value is given as “No significant change”.
As for `O=c1cc(-c2ccc(O)c(O)c2)oc2cc(O)cc(O)c12` [luteolin], the IC50 amounted to 32 µM on GSK3β [6] (IC50, GSK3β, with 0.01% Triton, with 0.01% Triton X-100) and 2 µM on GSK3β [6] (IC50, GSK3β, without Triton, before addition of Triton X-100).
Consider β-Amyloid fragment peptide 1–42 [Aβ42], for which the “Inhibition of cell growth” value in the series with SH-SY5Y cells [2] (10 μM Aβ42) is “about 50%”. Besides, the Cell morphology result in the series with SH-SY5Y cells [5] (10 μM Aβ42 treatment, 72 h) is “Impaired and nondifferentiated cells with retracted neurites”. Also, in the series on SH-SY5Y cells [7] (10 μM Aβ42, 72 h), the “Increase of tau phosphorylation at pS199/pS202 relative to untreated cells” value is recorded as “approximately 3.5 fold” and the “Increase of tau phosphorylation at pS396 relative to untreated cells” value is listed as ~2.3 fold.
